Screens as filed in PubChem BioAssay.
Only some compounds are listed: those with a hit (about 1.9% of all), similar ones and a draw of the others.
APP transl inh – APP translation inhibition; SH-SY5Y APP 5'UTR-luciferase reporter, luminescence; inhibition, % at 2 µM; 190,000 tested, 0.82% active;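 active = inhibition above a set limit, derived from the sample mean plus 3 SD, cut at about 45% in these data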
Lipid droplet – hepatic lipid droplet formation modulation | 240,000 tested, 0.4% active | AML12 mouse hepatocytes, oleate lipid droplets, BODIPY imaging | inhibition, % at 6.5 µM;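 active = lipid droplet intensity inhibited by at least 50%, with more than 500 cells counted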
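Assay system: AML12 mouse liver cells | Compound dosing: One dose, 6.5 µM compound | Read-out basis: Droplet intensity reduction, % inhibition | Measured by: Fluorescence imaging, 20x objective, two fields per well | Schedule: Overnight treatment with compound plus oleate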
697 NFkB inh – inhibitors of the PMA/ionomycin-induced NF-kB reporter in 697 B cells | 697 B-cell NF-kB luciferase reporter, 16 h | inhibition, % at 4 µM | 330,000 tested, 0.33% active | AID 435022; in the data active = inhibition above about 35%
aSyn UTR inh – MLPCN primary screen, SNCA 5' untranslated region. inhibition, % (tested at 7.5 µM). AID 1813. alpha-synuclein 5'UTR reporter, inhibitor activity. 300,000 tested, 0.82% active; in the data active = inhibition above about 60%;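 also: H4 neuroglioblastoma cells stably carrying SNCA 5'UTR luciferase fusion; 0% = DMSO wells and 100% = positive control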
H9c2 TAG inh – triacylglycerol accumulation inhibition | inhibition, % at 12.5 µM | 230,000 tested, 0.66% active | H9c2 cells, Nile Red lipid (TAG) fluorescence; cells loaded with 200 µM oleic acid | AID 651582;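 active = pattern-corrected inhibition of lipid staining of at least 50% with the nuclear-stain viability signal not falling by more than 50%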;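 also: 0% = DMSO wells and 100% = triacsin C control wells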
Jurkat NFkB inh – lowers PMA/ionomycin-induced NF-kB signal in Jurkat cells. AID 435003. PMA/ionomycin-induced NF-kB luciferase reporter, luminescence. inhibition, % at 4 µM. 330,000 tested, 0.53% active; in the data active = inhibition above about 50%
Hep lipid conf – hepatic lipid droplet formation inhibition, confirmed; inhibition, % at 5.2 µM; AID 463183; 870 tested, 65% active; shares compounds with Lipid droplet; AML12 mouse hepatocytes, BODIPY lipid droplet imaging; droplets induced with 100 µM oleic acid;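 active = inhibition of lipid droplet metric at least 50%, with more than 300 cells in each of four replicates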;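 also: plate controls were DMSO with oleic acid for no effect and 5 µM Triacsin-C for full effect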
AML12 tox img – counter-screen for cytotoxicity in AML12 mouse hepatocytes; shares compounds with Lipid droplet; DAPI nuclear morphology cytotoxicity imaging; active compounds read high; cells fed 100 µM oleate overnight; z-score at 5 µM; 870 tested, 3% active; in the data active = z-score above about 6.3;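 also: compound exposure lasted overnight at 37 °C before fixation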
The depositor's hits bear a star.

For CCc1cc2c(cc1-c1csc(C/C(N)=N/O)n1)C(C)(C)CCC2(C)C the results were H9c2 TAG inh 7.3.
Screening CCCCn1c(=O)c(C(=O)NCc2ccc(Cl)cc2)c(O)c2ccccc21 returned Lipid droplet 3.9, 697 NFkB inh 2.8, aSyn UTR inh 39.0 and Jurkat NFkB inh -3.5.
For COc1ccc(NC(=O)c2cc([N+](=O)[O-])ccc2N2CCNCC2)cc1 the results were APP transl inh -14.9, Lipid droplet 9.3, 697 NFkB inh 9.2, aSyn UTR inh -20.0, H9c2 TAG inh 33.9 and Jurkat NFkB inh 12.3.
Screening C[C@@]1(CO)[C@H](O)CC[C@@]2(C)[C@H]1CC[C@H]1C[C@@H]3C[C@@]12CC[C@]3(O)CO returned APP transl inh 82.7*, Lipid droplet -43.7 and aSyn UTR inh 73.3*.
`CCc1ccc(-n2c(O)c(C(C)=O)c(=O)[nH]c2=O)cc1` (tested in a mixture with another compound) gave Lipid droplet 70.4*, 697 NFkB inh -6.7, aSyn UTR inh -11.2, H9c2 TAG inh 7.4, Jurkat NFkB inh -11.2, Hep lipid conf 23.4 and AML12 tox img -1.32.
CC(C)COc1ccc(C2(C#N)CC[N+](C)(C)CC2)cc1 was read as APP transl inh 1.9, 697 NFkB inh -11.5, aSyn UTR inh 1.0 and Jurkat NFkB inh -6.5.
`Cc1nn(Cc2ccccc2)c(Cl)c1C(=O)OCC(=O)Nc1cccc2ccccc12` gave APP transl inh 21.8, Lipid droplet -23.7, 697 NFkB inh 6.8, aSyn UTR inh 35.0 and Jurkat NFkB inh 6.0.
For O=C1CCN(C(=O)C(Cl)Cl)N1 the results were APP transl inh -9.2, Lipid droplet 2.7, 697 NFkB inh -2.1, aSyn UTR inh 5.5 and Jurkat NFkB inh 14.2.
For CC1(C)CN=C(Nc2ccc(F)c(Cl)c2)S1 the results were Lipid droplet 115.9*, 697 NFkB inh 7.4, aSyn UTR inh -28.7, H9c2 TAG inh 3.7, Jurkat NFkB inh -7.7, Hep lipid conf 3.1 and AML12 tox img -0.00921.
CCCCn1c(=O)c(C(=O)Nc2ccccn2)c(O)c2ccccc21 was read as 697 NFkB inh -22.5, aSyn UTR inh 18.1, H9c2 TAG inh 4.3 and Jurkat NFkB inh 4.4.
Screening CCCCCCn1c(=O)c(C(=O)Nc2ncccc2O)c(O)c2ccccc21 returned Lipid droplet 20.4, 697 NFkB inh 30.5, aSyn UTR inh 91.9* and Jurkat NFkB inh 15.8.
`COc1ccc(CNC(=O)CCC(=O)N2C[C@H]3C[C@H](C2)c2cccc(=O)n2C3)cc1OC` gave 697 NFkB inh -25.6, aSyn UTR inh 2.9 and Jurkat NFkB inh -11.9.
`O=C1OCCC1C(=O)c1ccccc1` (stereo not given) gave H9c2 TAG inh 3.6.
Screening CCCCCn1c(=O)c(C(=O)Nc2ccccn2)c(O)c2ccccc21 returned Lipid droplet 1.2, 697 NFkB inh -30.6, aSyn UTR inh 65.4* and Jurkat NFkB inh 10.1.
CCCCCCn1c(=O)c(C(=O)Nc2cnccn2)c(O)c2ccccc21 was read as APP transl inh 14.7, Lipid droplet 12.9, 697 NFkB inh -16.3, aSyn UTR inh 66.6*, H9c2 TAG inh -14.3 and Jurkat NFkB inh -17.3.
Screening CCCCCn1c(=O)c(C(=O)NCc2ccncc2)c(O)c2ccccc21 returned APP transl inh 15.5, 697 NFkB inh -28.8, aSyn UTR inh 65.3*, H9c2 TAG inh -6.6 and Jurkat NFkB inh -10.6.
For Cc1cc2c(C(C)C)c(O)c(O)c(C=O)c2c(O)c1-c1c(C)cc2c(C(C)C)c(O)c(O)c(C=O)c2c1O the results were APP transl inh 16.1, Lipid droplet -6.0 and H9c2 TAG inh -0.8.
